Measurements: ChEMBL document CHEMBL2163274, “Heterocyclic methylsulfone hydroxamic acid LpxC inhibitors as Gram-negative antibacterial agents” (Bioorg Med Chem Lett, 2012)
In brackets after ≈: the same amount, converted by molar mass.

Target: T1, UDP-3-O-acyl-N-acetylglucosamine deacetylase (Pseudomonas aeruginosa, UniProt B5ATN6)
T1 sequence (B5ATN6 whole entry): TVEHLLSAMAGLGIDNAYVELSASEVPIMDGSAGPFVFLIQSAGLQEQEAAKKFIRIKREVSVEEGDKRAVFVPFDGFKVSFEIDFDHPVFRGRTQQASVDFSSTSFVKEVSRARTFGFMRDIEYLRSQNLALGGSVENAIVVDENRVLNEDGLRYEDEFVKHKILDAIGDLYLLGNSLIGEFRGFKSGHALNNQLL
Assay: Inhibition of Pseudomonas aeruginosa LpxC
Settings: not given
For C[C@@](CCn1cc(-c2cccc(F)c2F)nn1)(C(=O)NO)S(C)(=O)=O, the IC50 was 8.08 nM. COc1ccc(-c2cc(CC[C@](C)(C(=O)NO)S(C)(=O)=O)no2)c(F)c1 showed an IC50 of 2.32 nM. For COc1cccc(-c2cc(CC[C@](C)(C(=O)NO)S(C)(=O)=O)on2)c1F, the IC50 was 5.32 nM. With C[C@@](CCn1cc(-c2ccccc2)nn1)(C(=O)NO)S(C)(=O)=O the IC50 was 0.85 nM. Work on C[C@@](CCn1cc(-c2ccc(Cl)cc2F)nn1)(C(=O)NO)S(C)(=O)=O yielded an IC50 of 0.657 nM. C[C@@](CCn1cc(-c2ccc(Cl)c(F)c2)nn1)(C(=O)NO)S(C)(=O)=O showed an IC50 of 0.912 nM. In the case of Cc1ccc(-c2cn(CC[C@](C)(C(=O)NO)S(C)(=O)=O)nn2)cc1, the IC50 is reported as 1.39 nM.

Tested on: Klebsiella pneumoniae
Assay: Antibacterial activity against Klebsiella pneumoniae
Type: functional
Settings: not given
For C[C@@](CCn1cc(-c2ccc(Cl)cc2F)nn1)(C(=O)NO)S(C)(=O)=O, the MIC90 was 2 µg/mL (≈ 5.12 µM).

Tested on: Pseudomonas aeruginosa
Assay: Antibacterial activity against multi efflux pump knock out Pseudomonas aeruginosa PA3919
Type: functional
Settings: not given
In short: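 MIC in µg/ml against P. aeruginosa PA-3919, which lacks multiple efflux pumps. The strain is used to tell whether a compound is a substrate of these pumps.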
Compound C[C@@](CCn1cc(-c2cccc(F)c2F)nn1)(C(=O)NO)S(C)(=O)=O has an MIC of 0.125 µg/mL (≈ 0.334 µM). COc1ccc(-c2cc(CC[C@](C)(C(=O)NO)S(C)(=O)=O)no2)c(F)c1 showed an MIC of 0.125 µg/mL (≈ 0.323 µM). COc1cccc(-c2cc(CC[C@](C)(C(=O)NO)S(C)(=O)=O)on2)c1F gave an MIC of under 0.06 µg/mL. For C[C@@](CCn1cc(-c2ccccc2)nn1)(C(=O)NO)S(C)(=O)=O, the MIC was 0.03 µg/mL (≈ 0.0887 µM). Work on C[C@@](CCn1cc(-c2ccc(Cl)cc2F)nn1)(C(=O)NO)S(C)(=O)=O yielded an MIC of 0.008 µg/mL (≈ 0.0205 µM). For C[C@@](CCn1cc(-c2ccc(Cl)c(F)c2)nn1)(C(=O)NO)S(C)(=O)=O, the MIC was 0.06 µg/mL (≈ 0.154 µM). Compound Cc1ccc(-c2cn(CC[C@](C)(C(=O)NO)S(C)(=O)=O)nn2)cc1 has an MIC of 0.125 µg/mL (≈ 0.355 µM).

Tested on: Pseudomonas aeruginosa
Assay: Antibacterial activity against Pseudomonas aeruginosa PAO1
Type: functional
Settings: not given
In short: (§1)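 MIC in µg/ml against P. aeruginosa strains with fully functioning efflux pumps. PAO1 is wild type and efflux pump competent.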
With C[C@@](CCn1cc(-c2cccc(F)c2F)nn1)(C(=O)NO)S(C)(=O)=O the MIC was 4 µg/mL (≈ 10.7 µM). Work on COc1ccc(-c2cc(CC[C@](C)(C(=O)NO)S(C)(=O)=O)no2)c(F)c1 yielded an MIC of 0.5 µg/mL (≈ 1.29 µM). In the case of COc1cccc(-c2cc(CC[C@](C)(C(=O)NO)S(C)(=O)=O)on2)c1F, the MIC is reported as 2 µg/mL (≈ 5.18 µM). C[C@@](CCn1cc(-c2ccccc2)nn1)(C(=O)NO)S(C)(=O)=O showed an MIC of 1 µg/mL (≈ 2.96 µM). For C[C@@](CCn1cc(-c2ccc(Cl)cc2F)nn1)(C(=O)NO)S(C)(=O)=O, the MIC was 0.5 µg/mL (≈ 1.28 µM). For C[C@@](CCn1cc(-c2ccc(Cl)c(F)c2)nn1)(C(=O)NO)S(C)(=O)=O, the MIC was 2 µg/mL (≈ 5.12 µM). Compound Cc1ccc(-c2cn(CC[C@](C)(C(=O)NO)S(C)(=O)=O)nn2)cc1 has an MIC of 2 µg/mL (≈ 5.68 µM).

Tested on: not listed separately
Assay: Lipophilicity, log D of the compound at pH 7.4
Type: physicochemical
Settings: buffer
Compound C[C@@](CCn1cc(-c2ccc(Cl)cc2F)nn1)(C(=O)NO)S(C)(=O)=O has a logD of 1.34.

Tested on: Escherichia coli
Assay: Antibacterial activity against Escherichia coli
Type: functional
Settings: not given
C[C@@](CCn1cc(-c2ccc(Cl)cc2F)nn1)(C(=O)NO)S(C)(=O)=O showed an MIC90 of 1 µg/mL (≈ 2.56 µM).

Tested on: Pseudomonas aeruginosa
Assay: Antibacterial activity against Pseudomonas aeruginosa PA7
Type: functional
Settings: not given
In short: as §1
With C[C@@](CCn1cc(-c2cccc(F)c2F)nn1)(C(=O)NO)S(C)(=O)=O the MIC was 4 µg/mL (≈ 10.7 µM). For COc1ccc(-c2cc(CC[C@](C)(C(=O)NO)S(C)(=O)=O)no2)c(F)c1, the MIC was 0.5 µg/mL (≈ 1.29 µM). For COc1cccc(-c2cc(CC[C@](C)(C(=O)NO)S(C)(=O)=O)on2)c1F, the MIC was 4 µg/mL (≈ 10.4 µM). Work on C[C@@](CCn1cc(-c2ccccc2)nn1)(C(=O)NO)S(C)(=O)=O yielded an MIC of 2 µg/mL (≈ 5.91 µM). Compound C[C@@](CCn1cc(-c2ccc(Cl)cc2F)nn1)(C(=O)NO)S(C)(=O)=O has an MIC of 1 µg/mL (≈ 2.56 µM). For C[C@@](CCn1cc(-c2ccc(Cl)c(F)c2)nn1)(C(=O)NO)S(C)(=O)=O, the MIC was 2 µg/mL (≈ 5.12 µM). Work on Cc1ccc(-c2cn(CC[C@](C)(C(=O)NO)S(C)(=O)=O)nn2)cc1 yielded an MIC of 4 µg/mL (≈ 11.4 µM).

Tested on: Pseudomonas aeruginosa
Assay: Antibacterial activity against quinolone-resistant Pseudomonas aeruginosa PA3060
Type: functional
Settings: not given
In short: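 MIC (µg/ml) against quinolone-resistant P. aeruginosa PA-3060, run alongside efflux-competent strains PAO1 and PA-7 and the multi-efflux-pump knockout PA-3919. Some analogs were tested as racemates.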
C[C@@](CCn1cc(-c2cccc(F)c2F)nn1)(C(=O)NO)S(C)(=O)=O showed an MIC of 8 µg/mL (≈ 21.4 µM). Compound COc1ccc(-c2cc(CC[C@](C)(C(=O)NO)S(C)(=O)=O)no2)c(F)c1 has an MIC of 1 µg/mL (≈ 2.59 µM). In the case of COc1cccc(-c2cc(CC[C@](C)(C(=O)NO)S(C)(=O)=O)on2)c1F, the MIC is reported as 8 µg/mL (≈ 20.7 µM). Work on C[C@@](CCn1cc(-c2ccccc2)nn1)(C(=O)NO)S(C)(=O)=O yielded an MIC of 4 µg/mL (≈ 11.8 µM). C[C@@](CCn1cc(-c2ccc(Cl)cc2F)nn1)(C(=O)NO)S(C)(=O)=O showed an MIC of 1 µg/mL (≈ 2.56 µM). Compound C[C@@](CCn1cc(-c2ccc(Cl)c(F)c2)nn1)(C(=O)NO)S(C)(=O)=O has an MIC of 2 µg/mL (≈ 5.12 µM). In the case of Cc1ccc(-c2cn(CC[C@](C)(C(=O)NO)S(C)(=O)=O)nn2)cc1, the MIC is reported as 8 µg/mL (≈ 22.7 µM).

Tested on: Pseudomonas aeruginosa
Assay: Antibacterial activity against Pseudomonas aeruginosa
Type: functional
Settings: not given
C[C@@](CCn1cc(-c2ccc(Cl)cc2F)nn1)(C(=O)NO)S(C)(=O)=O showed an MIC90 of 1 µg/mL (≈ 2.56 µM).

Tested on: Acinetobacter baumannii
Assay: Antibacterial activity against Acinetobacter baumannii
Type: functional
Settings: not given
Compound C[C@@](CCn1cc(-c2ccc(Cl)cc2F)nn1)(C(=O)NO)S(C)(=O)=O has an MIC90 of over 32 µg/mL.
